# From PubChem
# 5HT1E antag: 5-HT1E receptor antagonists, primary screen, cell-based, HTS | inhibition, % at 6 µM | 5-hydroxytryptamine receptor 1E (Homo sapiens), P28566 | CHO 5-HT1E Ga15 NFAT-bla reporter, FRET, antagonist | AID 571, 2007 | 65,000 compounds, 0.99% hits;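 active means inhibition above a set limit, the mean inhibition across every tested compound plus 3 SD, cut at about 29% in these data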;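 further: signal is the 460 over 535 nm emission ratio of beta-lactamase substrate; 0% = agonist plus DMSO wells and 100% = wells without agonist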
# HTR1E agonist: 5-HT1E receptor agonists, primary screen, cell-based, HTS; CHO 5-HT1E Ga15 NFAT-bla reporter, FRET; 0% DMSO wells, 100% control agonist wells; activation, % at 6 µM; 65,000 compounds, 0.69% hits; AID 574, 2007;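 active means activation above a set limit, the screen-wide mean activation plus 3 SD, cut at about 8.5% in these data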;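 further: 100% = positive control agonist at 1 µM giving full maximal response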
# 5HT1a ag: human 5-HT1a receptor agonists, primary screen, cell-based, CHO, Ga15 NFAT-bla reporter; AID 567, 2006; activation, % at 10 µM; 5-hydroxytryptamine receptor 1A (Homo sapiens), P08908; 65,000 compounds, 0.56% hits; CHO 5-HT1a Ga15 NFAT-bla reporter, FRET ratio; 0% basal, 100% maximal reference agonist;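 active means activation above the screen-wide mean activation plus 3 SD, cut at about 19% in these data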;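 further: 0% = DMSO wells and 100% = 5-CT at EC100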
# Target sequence (P08908 whole entry, looked up): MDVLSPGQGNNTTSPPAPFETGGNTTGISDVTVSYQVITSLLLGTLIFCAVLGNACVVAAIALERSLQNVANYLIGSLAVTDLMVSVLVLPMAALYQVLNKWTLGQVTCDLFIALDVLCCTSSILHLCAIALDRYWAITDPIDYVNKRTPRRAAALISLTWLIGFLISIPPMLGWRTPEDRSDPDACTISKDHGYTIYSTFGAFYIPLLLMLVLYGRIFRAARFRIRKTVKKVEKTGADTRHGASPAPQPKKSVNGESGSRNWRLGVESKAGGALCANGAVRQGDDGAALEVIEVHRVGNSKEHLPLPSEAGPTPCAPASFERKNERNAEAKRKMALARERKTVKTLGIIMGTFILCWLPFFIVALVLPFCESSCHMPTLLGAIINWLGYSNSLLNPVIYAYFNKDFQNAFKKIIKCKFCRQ
# S1P3 agonist: human S1P3 receptor agonists, primary screen, cell-based, primary and confirmation, NFAT-BLA reporter; S1P3 NFAT-BLA reporter cells, agonism, FRET ratio; relative to 1 µM S1P, basal subtracted; activation, % at 4.5 µM; 60,000 compounds, 0.1% hits;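 active means activation above the screen-wide mean plus 3 SD, cut at about 4.5% in these data, passing the limit was not always enough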
#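 Assay system: stable CHO line with human S1P3, Gα16, NFAT-BLA reporter; Detection: FRET β-lactamase substrate fluorescence, excitation 405 nm, 460/535 nm emission ratio, background-subtracted; Read-out: percent activation versus median 1 µM S1P response, basal-subtracted, per plate; Incubation: cells plated overnight, compound 4 h 37 °C, substrate 2 h RT.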
# 5-HT1A blocker: human 5-HT1a receptor antagonists, primary screen, cell-based, CHO, Ga15 NFAT-bla reporter. 5-hydroxytryptamine receptor 1A (Homo sapiens), P08908. CHO 5-HT1a Ga15 NFAT-bla reporter, antagonist mode. inhibition, % at 10 µM. 62,000 compounds, 0.68% hits. AID 612, 2007;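 active means inhibition above the mean of all tested compounds plus 3 SD, cut at about 43% in these data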;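 further: receptor stimulated by 5-CT agonist at 100 nM near EC80; beta-lactamase reporter measured by ratiometric fluorescence of a cleavable substrate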
# S1P1 ag-PAM: S1P1 agonists and agonism potentiators, primary screen, cell-based, primary and confirmation screens, CRE-bla reporter; Sphingosine 1-phosphate receptor 1 (Homo sapiens), P21453; S1P1 CRE-bla cells, forskolin, beta-lactamase FRET, potentiator mode; S1P1 agonist co-added at EC20, 2 nM; 100% = saturating reference agonist, 0% = basal; activation, % at 9.5 µM; 56,000 compounds, 0.57% hits; AID 449, 2006;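 active means activation above a cutoff set at the mean activation of all tested compounds plus 3 SD, cut at about 54% in these data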;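 further: forskolin at 4 µM as EC80 and the EC20 agonist is SEW2871; 100% = SEW2871 at its EC100 plus forskolin at EC80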
# An asterisk follows results filed as active; · = not tested or not shown. An excerpt weighted towards active compounds, which were near 2.9% of everything screened.
SMILES,5HT1E antag,HTR1E agonist,5HT1a ag,S1P3 agonist,5-HT1A blocker,S1P1 ag-PAM
O=C(Nc1nc2ccccc2n1Cc1ccccc1)c1ccco1,-7,0,-2,-1,60*,-2
CCOC(=O)c1c(-c2ccc(C)o2)csc1N,-12,0,-5,-1,10,-9
CC(C)c1nnc(NC(=O)CCC(=O)NCc2ccco2)s1,-3,1,-1,-1,-5,-23
COc1ccc(NC(=O)C2=C(C)C(=O)OC23CCC(C)CC3)c(OC)c1 (stereo not given),0,0,-2,0,5,-17
N#CC1=C2SCC(O)(c3ccccc3)N2C(=O)CC1c1cccs1 (stereo not given),34*,-1,-3,-1,29,14
CS(=O)(=O)c1nc(-c2cccs2)cc(C(F)(F)F)n1,106*,2,-13,·,110*,·
O=S(=O)(NCc1ccncc1)c1ccc(Br)s1,9,0,0,-1,11,110*
CN1CCN(/C(=N\O)c2nonc2N)CC1,-6,55*,-4,-1,2,-14
CC1=C(C(=O)Nc2ccccc2)C(c2ccc(C)o2)n2c(s/c(=C\c3ccco3)c2=O)=N1 (stereo not given),42*,0,0,-1,28,7
CCCCNC(=O)c1ccc2c(c1)N(CC)C(=O)c1ccccc1S2(=O)=O,6,0,-1,0,-6,-30
COc1ccc(N2CCN(C(=O)CSc3ncccc3-c3nc4ccccc4[nH]3)CC2)cc1,-8,0,-2,0,-10,-28
CCC(C)NC(=O)N[C@@H](Cc1ccccc1)C(=O)O (stereo not given in full),1,0,61*,0,-2,-21
COc1ccc(S(=O)(=O)n2nc(-c3cc(OC)c(OC)c(OC)c3)cc2N)cc1OC,-3,0,0,0,-16,-50
COc1ccc(-c2cc(C(F)(F)F)nc(N3CCN(C)CC3)n2)cc1,-2,18*,5,·,-1,·
Cc1cc(=O)oc2cc3c(cc12)OCCN3,-15,12*,25*,2,-36,-55
CCOc1ccccc1C(=O)N(CN1CCCC1=O)c1cccc(Cl)c1,-12,0,-1,0,-10,-1
CC(=O)Nc1cccc(-c2csc(NCc3ccco3)n2)c1,-13,0,0,1,4,9
CCCS(=O)(=O)c1nnnn1-c1cccc(OC)c1,106*,-1,-11,-2,109*,116*
CCCc1cc(C(=O)NC2CCCCC2)no1,11,0,-1,0,11,3
CN1CCN(CC(=O)Nc2nc(-c3ccccc3)cs2)CC1,-4,1,0,-1,·,-8
CSCC[C@H](NC(=O)NCc1ccccc1F)C(=O)O,-4,-1,-2,-2,-2,-4
O=C(NCC(c1cccnc1)N1CCOCC1)Nc1ccccc1 (stereo not given),-7,0,4,1,-6,-4
CCC(=O)Nc1ccc(NC(=O)c2cc3ccccc3o2)cc1,0,-1,1,-1,-16,-10
CC(C)(C)OC(=O)N1Cc2ccccc2C[C@H]1C(=O)O,-4,1,-5,0,11,-15
